Here are results for 14 compounds from publication PMC8961603 (RSC Advances, 2022).

≈ marks a conversion by molar mass, not a printed value. Entries after “also recorded” stand apart in the source; their conditions may differ.

The test system of one data set is Vero cells. In words: In vitro cytotoxicity assay. The class given is cell-based. Particulars: MTT.
Data set [1] has as its system third stage instar larvae of Aedes aegypti. In words: Larvicidal bioassay. Particulars: for larvicidal activity (in words): 24, 48 and 72 h exposure, 50-250 μg ml^−1. The class given is in vivo.
A short description of data set [2]: In vitro cytotoxicity assay. Format: cell-based. To be noted: African green monkey, Vero cells, Vero IC50 cytotoxicity, MTT.
For data set [3], the system named is Aedes aegypti larvae (midgut). In words: Histopathological analysis of larvae. To be noted: 72 h exposure. The class given is in vivo.
Data set [4] deals with human blood cells (red blood cell suspension). In words: Haemolytic assay. The class given is cell-based. The procedure, abridged:
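Fresh anticoagulated human blood spun 10 min at 2000 rpm; pellet resuspended in 0.9% NaCl to a 2% v/v red cell suspension. Cells incubated with test compound at 25, 50 or 100 μg ml−1 for 1 h at 37 °C, 5% CO2. Haemoglobin release read at 540 nm. Controls were 1% v/v NaOH for complete lysis and 0.9% NaCl for none. Percent haemolysis was calculated.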

Where [5] appears, read: larvicidal LC50 used in QSAR training set, exposure time not given.
[6] abbreviates: 24 h exposure, log probit analysis.
Setting [7] is: 48 h exposure, log probit analysis.
Setting [8] is: 72 h exposure, log probit analysis.
Where [9] appears, read: Aedes aegypti, 24 h, 24 h exposure, log probit analysis.
Where [10] appears, read: Aedes aegypti, 48 h, 48 h exposure, log probit analysis.
The mark [11] stands for this setting: Aedes aegypti, 72 h, 72 h exposure, log probit analysis.

As for “1-[(E)-2-Phenylethenyl]-2-{[(3,4,5-trimethoxy phenyl) methylidene] amino}-2,5-dihydro-1H-1,2,4-triazole-3-thiol [CA 5]”, the “Vero IC50 cytotoxicity” value in the data set with Vero cells stood at 223 ± 0.05 µg/mL.
“2-(3-Methylphenyl)-5-[(E)-2-phenylethenyl]-5,6-dihydro[1,2,4]triazolo[5,1-b][1,3,4]thia diazole [CATD 4]”: in data set [1] (setting [5]), the LC50 (commonly the concentration lethal to half of the exposed cells or organisms) came out at 0.15 µM. For the same compound, in the data set with Vero cells, the “Vero IC50 cytotoxicity” value was 252 ± 0.20 µg/mL.
The like results for “2-{[(4-Chlorophenyl) methylidene] amino}-1-[(E)-2-phenylethenyl]-2,5-dihydro-1H-1,2,4-triazole-3-thiol [CA 1]” were, in that order, 0.13 µM and 309 ± 0.21 µg/mL.
Consider `Nc1ccc(/C=C/C(=O)NNc2ccc([N+](=O)[O-])cc2[N+](=O)[O-])cc1` [ACA 1, (2E)-3-(4-Aminophenyl)-N′-(2,4-dinitrophenyl)prop-2-enehydrazide], for which, in data set [2], half-maximal inhibition (IC50) required 285 ± 0.05 µg/mL (≈ 830 µM).
The same measure, in the same setting: as for `NC(=S)NNC(=O)/C=C/c1ccc(N)cc1` [ACA 3, 2-[(2E)-3-(4-Aminophenyl)prop-2-enoyl]hydrazine-1-carbothioamide], the figure is 254 ± 0.03 µg/mL (≈ 1070 µM).
On to `COc1cc(C=NN2C(S)=NCN2/C=C/c2ccccc2)ccc1O` [CA 7, 2-Methoxy-4-[({2-[(E)-2-phenylethenyl]-5-sulfanyl-2,3-dihydro-1H-1,2,4-triazol-1-yl}imino)methyl] phenol], for which the midpoint of inhibition in data set [2], the IC50, lay at 295 ± 0.04 µg/mL (≈ 832 µM).
With `O=[N+]([O-])c1ccc(C=NN2C(S)=NCN2/C=C/c2ccccc2)cc1` [CA 9, 2-{[(4-Nitrophenyl)methylidene]amino}-1-[(E)-2-phenylethenyl]-2,5-dihydro-1H-1,2,4-triazole-3-thiol], the IC50 (commonly the concentration at which inhibition is half-maximal) in data set [2] came out at 235 ± 0.05 µg/mL (≈ 665 µM). The IC50 values of the last two compounds are within 1.5-fold of each other.
Take `SC1=NCN(/C=C/c2ccccc2)N1N=Cc1ccc(Br)cc1` [CA 10, 2-{[(4-Bromophenyl)methylidene]amino}-1-[(E)-2-phenylethenyl]-2,5-dihydro-1H-1,2,4-triazole-3-thiol]: the LC90 is listed as 210.414 ppm in data set [1] (setting [6]), 172.096 ppm in data set [1] (setting [7]) and 122.913 ppm in data set [1] (setting [8]). The LC50 in data set [1] (setting [9]) stood at 156 µg/mL; in data set [1] (setting [10]), 121 µg/mL; in data set [1] (setting [11]), 50.3 µg/mL. Moreover, half-maximal inhibition in data set [2] (IC50) was put at 241 ± 0.01 µg/mL (≈ 622 µM).
In data set [2], `CN(C)c1ccc(/C=C/C=NN2C(S)=NCN2/C=C/c2ccccc2)cc1` [CA 11, 2-({(2E)-3-[4-(Dimethylamino)phenyl]prop-2-en-1-ylidene}amino)-1-[(E)-2-phenylethenyl]-2,5-dihydro-1H-1,2,4-triazole-3-thiol] gave an IC50 of 229 ± 0.02 µg/mL (≈ 607 µM).
As for `Cc1cccc(C2=NN3C(=NCN3/C=C/c3ccccc3)S2)c1` [CATD 2, 2-(3-Methylphenyl)-5-[(E)-2-phenylethenyl]-5,6-dihydro[1,2,4]triazolo[5,1-b][1,3,4]thiadiazole], the “larvicidal activity (in words)” value in data set [1] was “effectively showed larvicidal activity”. Moreover, the LC90 is reported as 311.453 ppm in data set [1] (setting [6]), 241.010 ppm in data set [1] (setting [7]) and 179.532 ppm in data set [1] (setting [8]). Moreover, the LC50 was found to be 187 µg/mL in data set [1] (setting [9]), 132 µg/mL in data set [1] (setting [10]) and 86.6 µg/mL in data set [1] (setting [11]). Besides, the “histopathological findings in larvae” value in data set [3] was “severe lesions that primarily affected the midgut epithelium”. Further, the “Hemolytic (%)” value in data set [4] (Conc. 25 PPM) was 4.605%; in data set [4] (Conc. 50 PPM), 5.367%; in data set [4] (Conc. 100 PPM), 5.759%. Moreover, the IC50 in data set [2] was determined as 218 ± 0.02 µg/mL (≈ 680 µM).
Take `Oc1ccc(C2=NN3C(=NCN3/C=C/c3ccccc3)S2)cc1O` [CATD 3, 4-{5-[(E)-2-Phenylethenyl]-5,6-dihydro[1,2,4]triazolo[5,1-b][1,3,4]thiadiazol-2-yl}benzene-1,2-diol]: the concentration for half-maximal inhibition (IC50) in data set [2] is 270 ± 0.2 µg/mL (≈ 798 µM).
Take `CC(=O)OCC(CCn1cnc2cnc(N)nc21)COC(C)=O` [FMCV, Famciclovir, reference compound]: the LC90 is 241.010 ppm in data set [1] (setting [7]) and 179.532 ppm in data set [1] (setting [8]). Moreover, the 50% lethal concentration (LC50) in data set [1] (setting [9]) came to 248 µg/mL; in data set [1] (setting [10]), 203 µg/mL; in data set [1] (setting [11]) it was 139 µg/mL. Further, the figures for the “Hemolytic (%)” value in data set [4] (Conc. 25 PPM), in data set [4] (Conc. 50 PPM) and in data set [4] (Conc. 100 PPM) were 4.802%, 6.448% and 8.901%, respectively. In data set [2], the IC50 was 270 ± 0.2 µg/mL (≈ 840 µM).
In the case of `CC(C)=CCc1c(O)cc(O)c2c1O[C@H](c1ccccc1)CC2=O` [Glabranin, reference compound], the results for the LC90 in data set [1] (setting [6]), in data set [1] (setting [7]) and in data set [1] (setting [8]) were 311.453 ppm, 241.010 ppm and 179.532 ppm, respectively. In addition, the results for the LC50 in data set [1] (setting [9]), in data set [1] (setting [10]) and in data set [1] (setting [11]) were 258 µg/mL, 199 µg/mL and 140 µg/mL, respectively. The “Hemolytic (%)” value in data set [4] (Conc. 25 PPM) turned out to be 2.326%; in data set [4] (Conc. 50 PPM), 4.713%; in data set [4] (Conc. 100 PPM), 5.217%. For the same compound, the IC50 in data set [2] was 252 ± 0.2 µg/mL (≈ 777 µM).
For “(2E)-3-(4-Aminophenyl)-N′-(2,4-dinitrophenyl)prop-2-enehydrazide [ACA 4]”, the “larvicidal activity (in words)” value in data set [1] is given as “slow mortality; also recorded: effectively showed larvicidal activity”. In addition, the LC50 in data set [1] (setting [6]) worked out at 101.176 ppm; in data set [1] (setting [7]) it was 88.823 ppm; in data set [1] (setting [8]) it was 47.347 ppm; in data set [1] (setting [5]) it was 0.10 µM. For the same compound, the results for the LC90 in data set [1] (setting [6]), in data set [1] (setting [7]) and in data set [1] (setting [8]) were 358.428 ppm, 323.217 ppm and 240.784 ppm, respectively. Moreover, the “histopathological findings in larvae” value in data set [3] is recorded as “severe lesions that primarily affected the midgut epithelium”. In addition, the entries for the “Hemolytic (%)” value in data set [4] (Conc. 25 PPM), in data set [4] (Conc. 50 PPM) and in data set [4] (Conc. 100 PPM) were 1.736%, 2.122% and 3.460%, respectively. For the same compound, in the data set on Vero cells, the “Vero IC50 cytotoxicity” value was determined as 328 ± 0.02 µg/mL.
